An excerpt weighted towards active compounds, which were near 2% of everything screened.
IMP-1 inhibitor: IMP-1 metallo-beta-lactamase inhibitors, primary screen, biochemical, epi-absorbance readout, Pseudomonas aeruginosa enzyme. inhibition, % at 5.6 µM. metallo-beta-lactamase IMP-1 (Pseudomonas aeruginosa). AID 1556, 2009. purified IMP-1, nitrocefin hydrolysis, epi-absorbance fluorescence. 0.45% of 290,000 active;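 active = inhibition above the mean plus 3 SD of all compounds in the same screening run, cut at about 4.5% in these data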;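 also: 0% = IMP-1 with DMSO and 100% = DMSO wells lacking enzyme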
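System: purified IMP-1 / Input: IMP-1 dispensed at 0.2 nM / Medium: 50 mM HEPES pH 7.1, 50 µM ZnSO4, 0.05% Brij 35 / Timing: 15 min enzyme–compound preincubation, then 25 min nitrocefin reaction, 25 °C / Technique: plate fluorescence quenching by hydrolysis product, ex 480/em 530 nm / Repeats: singlicate testing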
ATG4B inhibitor: ATG4B protease inhibitors, primary screen, biochemical, fluorescence, uHTS; ATG4B cleavage of LC3-PLA2, NBD-HPC fluorescence, 1 h; inhibition, % at 8.33 µM; 0.51% of 340,000 active; AID 504462, 2011; in the data active = inhibition above about 40%
MIN6 prolif: inducers of MIN6 beta-cell proliferation, primary screen, ATP luminescence, uHTS | MIN6 cells proliferation, ATPlite luminescence, 48 h; cells starved in 0.2% serum; 100% = growth in 10% serum | proliferation, % at 10 µM | 0.29% of 330,000 active;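 active = compounds whose signal lies at least 3.5 SD above the mean of all wells on their plate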;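 also: 0% = DMSO-treated cells in low-serum medium and 100% = 10% serum control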
HKDC1 inhibitor: HKDC1 hexokinase inhibitors, primary screen, biochemical, fluorescence, uHTS; Q2TB90; recombinant HKDC1, G6PDH/diaphorase resazurin coupled fluorescence; inhibition, % at 20 µM; 0.16% of 340,000 active; AID 493160, 2011;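 active = inhibition above about 35% when tested at 20 µM, limit read from the data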;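 also: plate controls were DMSO wells with enzyme for no effect and DMSO wells lacking enzyme for full effect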
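Test system: Recombinant HKDC1 (HK5) hexokinase enzyme, produced in-house | Input: HKDC1 at 5 µg/mL | Buffer or medium: Tris pH 8.0 buffer with MgCl2, Tween-20, BSA, BME | Schedule: 90 min reaction incubation at room temperature, dark | Technique: Resazurin-to-resorufin fluorescence via G6PDH and diaphorase coupling, 525/613 nm | Controls: DMSO wells with and without enzyme mix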
PvdQ inh: P. aeruginosa PvdQ acylase inhibitors, primary screen, biochemical, fluorescence, plate reader and imaging, single point | PvdQ acylase [Pseudomonas aeruginosa LESB58] | purified PvdQ acylase | inhibition, % at 10 µM | 0.063% of 340,000 active; in the data active = inhibition above about 30%, passing the limit was not always enough;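 also: 0% = vehicle neutral wells and 100% = reference inhibitor wells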
VIM-2 inh: VIM-2 metallo-beta-lactamase inhibitors, primary screen, biochemical, epi-absorbance readout, Pseudomonas aeruginosa enzyme | purified VIM-2, nitrocefin hydrolysis, epi-absorbance fluorescence | inhibition, % at 5.6 µM | 0.89% of 290,000 active;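 active = inhibition above the mean of all tested compounds plus 3 SD, cutoff set per screening run, cut at about 7.5% in these data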;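 also: red hydrolysis product quenches plate fluorescence so inhibitors raise well fluorescence; 0% = enzyme with DMSO and 100% = DMSO without enzyme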
PLA2 ctr: PLA2 enzyme inhibition, counter-screen for ATG4B inhibitor project, biochemical, single concentration, uHTS hits; shares compounds with ATG4B inhibitor; purified PLA2, NBD-C6-HPC fluorescence, 45 min; inhibition, % at 8.33 µM; 66% of 1,600 active; AID 588402, 2011; in the data active = inhibition above about 50%
Target sequence (P04054 whole entry, looked up): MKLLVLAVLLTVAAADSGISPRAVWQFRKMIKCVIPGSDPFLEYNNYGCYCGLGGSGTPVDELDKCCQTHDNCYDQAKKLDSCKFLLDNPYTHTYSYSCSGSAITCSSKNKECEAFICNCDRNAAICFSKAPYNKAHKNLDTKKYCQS
* hit, by the source's call; x = not tested or not shown.

SMILES	IMP-1 inhibitor	ATG4B inhibitor	MIN6 prolif	HKDC1 inhibitor	PvdQ inh	VIM-2 inh	PLA2 ctr
O=C1/C(=C\c2ccc3ccccc3c2)CCCc2ccccc21	-2.6	17.6	-5.8	1.6	-14.9	-1.1	x
Cc1onc(-c2ccccc2Cl)c1C(=O)NC(=S)NCC(=O)c1ccccc1	-1.8	44.8*	-1.0	10.8	1.5	-3.2	47.1
O=C(OCCCN=C1NS(=O)(=O)c2ccccc21)c1ccc([N+](=O)[O-])cc1	1.3	-5.9	-0.7	-3.4	10.4	1.5	x
COc1ccccc1NC(=O)CSc1nc2c(sc3ccccc32)c(=O)n1CCN(C)C	-0.6	-11.4	0.2	4.6	-21.2	3.3	x
Cc1ccccc1CN(CC(=O)Nc1cccc([N+](=O)[O-])c1)S(=O)(=O)c1ccc(Cl)cc1	-4.3	64.2*	-2.8	-5.9	5.5	1.5	76.8*
Cc1ccccc1/C=C1\SC(=S)N(/N=C/c2cc([N+](=O)[O-])ccc2O)C1=O	-1.7	22.1	-6.0	-15.1	2.2	-3.3	x
C#CCNC(=O)C1=C[C@@H](c2ccc3c(c2)OCO3)C[C@@H](OCc2ccc(CO)cc2)O1	x	5.3	-0.2	-0.7	-17.6	x	x
NC(=S)Nc1cccc2cccnc12	0.2	-2.9	-0.7	4.0	-9.6	-3.9	x
CCOc1ccc(NC(=O)CSc2ccc(-c3cccnc3)nn2)cc1	-1.2	7.1	-2.6	9.9	-7.9	-1.1	x
O=C(NCc1ccco1)C(c1cccs1)N(Cc1ccccc1)C(=O)Cn1nnc2ccccc21 (stereo not drawn)	-6.0	-11.8	-1.1	2.2	-13.3	-2.4	x
Cc1ccc(C(C)NC(=S)NCc2ccc(F)cc2)c(C)c1 (stereo not drawn)	-1.4	43.6*	-7.7	11.0	-1.6	-2.4	51.6*
CN(CC(=O)NCC1CCCO1)S(=O)(=O)c1cc(Cl)ccc1Cl (stereo not drawn)	-4.0	93.0*	-2.6	1.3	-12.5	-2.5	1.6
Brc1ccc2c(c1)C(c1ccc(N3CCOCC3)cc1)=NNC(c1cccs1)=N2	-2.4	65.9*	-5.3	2.1	-8.6	-4.2	64.5*
Cc1cc(C(=O)N/N=C/c2ccc(-c3cccc(Cl)c3Cl)o2)n[nH]1	-3.4	50.3*	-5.8	-1.2	-11.4	-1.5	21.1
CCCc1nnc(NC(=O)CCC(=O)Nc2ccc(F)cc2)s1	-1.1	-22.6	-0.9	-1.9	-12.3	-1.4	x
Cc1cc(NC(=O)CSc2cc(C)c3ccccc3n2)no1	x	-6.2	7.3	-5.4	3.5	x	x
Fc1ccc2c(c1)C(c1ccc(N3CCOCC3)cc1)=NNC(c1cccs1)=N2	-1.6	65.1*	-3.9	0.5	-9.7	0.2	70.4*
Clc1ccccc1Nc1ncnc2c1nnn2Cc1ccccc1	-1.4	56.1*	-0.7	-2.7	7.4	-0.5	57.5*
CCCn1c(/C=C/c2cc[n+](C)cc2)nc2ccccc21	-2.9	1.1	-1.4	-1.0	-2.0	-1.5	x
COc1ccccc1Nc1nn2c(=O)c3ccc(C(=O)N4CCCC(C)C4)cc3nc2s1 (stereo not drawn)	-0.9	46.3*	-4.0	15.1	-23.6	2.1	63.0*
Cc1csc(SC(C)c2nc3scc(-c4ccccc4)c3c(=O)[nH]2)n1 (stereo not drawn)	-1.6	7.5	-4.7	-0.2	-6.1	-0.1	x
Cc1ccc(NC(N)=S)cc1	-1.3	3.3	-1.0	-9.4	-4.3	0.6	x
Cc1ccccc1/C=C1\CCCc2ccccc2C1=O	-2.4	52.7*	0.0	3.3	-9.9	-1.0	61.1*
S=c1[nH]nc(-c2cc(-c3ccco3)[nH]n2)n1-c1ccccc1Cl	0.8	49.9*	-0.8	10.1	-6.5	2.0	-7.3
